In ChEMBL document CHEMBL3862011, “Neuroprotective effects of benzyloxy substituted small molecule monoamine oxidase B inhibitors in Parkinson's disease” (Bioorg Med Chem, 2016):
Calls of active or inactive are those of the source. No cut-off for these calls is given here.

Experiments:
[1] = Cytotoxicity against rat PC12 cells assessed as cell survival at 20 uM after 72 hrs by MTT assay relative to control; type: toxicity, PC-12; details: read-out: Survival
PC-12 [2] = assay: Neuroprotective activity against rotenone-induced toxicity in rat PC12 cells assessed as increase in cell survival preincubated for 24 hrs followed by rotenone addition measured after 24 hrs by MTT assay; type: functional, cell-based
Summary of the method: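 PC12 cells in RPMI-1640 with 10% FBS were seeded at 5×10^3 cells/well. After 24 h, compounds at 20 μM were added for 24 h at 37 °C, followed by 6-OHDA (40 μM) or rotenone (1 μM) for 24 h. Viability by MTT (570 nm, reference 630 nm), expressed as percent of untreated control. […] Mean ± SEM.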

PC-12 [3] = assay: Neuroprotective activity against 6-OHDA-induced apoptosis in rat PC12 cells assessed as late apoptotic cells at 10 uM after 24 hrs by 7-AAD/annexin V APC staining-based flow cytometric method (reference value: 4.4%); type: functional
PC-12 [4] = assay: Neuroprotective activity against 6-OHDA-induced apoptosis in rat PC12 cells assessed as necrotic cells at 20 uM after 24 hrs by 7-AAD/annexin V APC staining-based flow cytometric method (reference value: 0.6%); type: functional
PC-12 [5] = assay: Neuroprotective activity against 6-OHDA-induced apoptosis in rat PC12 cells assessed as early apoptotic cells at 40 uM after 24 hrs by 7-AAD/annexin V APC staining-based flow cytometric method (reference value: 42.1%); type: functional
PC-12 [6] = assay: Neuroprotective activity against 6-OHDA-induced apoptosis in rat PC12 cells assessed as late apoptotic cells at 40 uM after 24 hrs by 7-AAD/annexin V APC staining-based flow cytometric method (reference value: 4.4%); type: functional
PC-12 [7] = assay: Neuroprotective activity against 6-OHDA-induced apoptosis in rat PC12 cells assessed as necrotic cells at 40 uM after 24 hrs by 7-AAD/annexin V APC staining-based flow cytometric method (reference value: 0.6%); type: functional
PC-12 [8] = assay: Neuroprotective activity against 6-OHDA-induced apoptosis in rat PC12 cells assessed as viable cells at 40 uM after 24 hrs by 7-AAD/annexin V APC staining-based flow cytometric method (reference value: […]); type: functional; details: PC-12, 24 h, read-out: Activity
PC-12 [9] = assay: Neuroprotective activity against rotenone-induced apoptosis in rat PC12 cells assessed as early apoptotic cells at 10 uM after 24 hrs by 7-AAD/annexin V APC staining-based flow cytometric method (reference value: 2.2%); type: functional
PC-12 [10] = assay: Neuroprotective activity against rotenone-induced apoptosis in rat PC12 cells assessed as necrotic cells at 10 uM after 24 hrs by 7-AAD/annexin V APC staining-based flow cytometric method (reference value: 48.6%); type: functional
PC-12 [11] = assay: Neuroprotective activity against rotenone-induced apoptosis in rat PC12 cells assessed as viable cells at 10 uM after 24 hrs by 7-AAD/annexin V APC staining-based flow cytometric method (reference value: 39.3%); type: functional; details: PC-12, 24 h, read-out: Activity
PC-12 [12] = assay: Neuroprotective activity against rotenone-induced apoptosis in rat PC12 cells assessed as late apoptotic cells at 20 uM after 24 hrs by 7-AAD/annexin V APC staining-based flow cytometric method (reference value: 9.9%); type: functional
PC-12 [13] = assay: Neuroprotective activity against rotenone-induced apoptosis in rat PC12 cells assessed as viable cells at 20 uM after 24 hrs by 7-AAD/annexin V APC staining-based flow cytometric method (reference value: 39.3%); type: functional; details: PC-12, 24 h, read-out: Activity
PC-12 [14] = assay: Neuroprotective activity against rotenone-induced apoptosis in rat PC12 cells assessed as early apoptotic cells at 40 uM after 24 hrs by 7-AAD/annexin V APC staining-based flow cytometric method (reference value: 2.2%); type: functional
PC-12 [15] = assay: Neuroprotective activity against rotenone-induced apoptosis in rat PC12 cells at 20 uM preincubated for 24 hrs followed by rotenone addition measured after 24 hrs by 7-AAD/annexin V APC staining-based flow cytometric method; type: functional, cell-based
PC-12 [16] = assay: Neuroprotective activity against 6-OHDA-induced toxicity in rat PC12 cells assessed as increase in cell viability after 24 hrs by phase-contrast microscopic method; type: functional, cell-based
Summary of the method: (§1)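 PC12 cells were exposed to 5-40 μM test compound together with 40 μM 6-OHDA or 1 μM rotenone for 24 h. Viability was judged from phase-contrast images against untreated controls.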

PC-12 [17] = assay: Neuroprotective activity against rotenone-induced toxicity in rat PC12 cells assessed as increase in cell viability after 24 hrs by phase-contrast microscopic method; type: functional, cell-based; summary of the method: as §1
PC-12 [18] = assay: Neuroprotective activity against 6-OHDA-induced apoptosis in rat PC12 cells assessed as decrease in nuclear condensation at 20 uM after 24 hrs by Hoechst 33258 staining-based fluorescent inverted microscopic method; type: functional, cell-based
Summary of the method: (§2)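 PC12 cells exposed to 6-OHDA or rotenone with test treatment were stained with Hoechst 33258 for 30 min, mounted on glass slides under cover slips, and examined by fluorescent inverted microscopy.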

PC-12 [19] = assay: Neuroprotective activity against 6-OHDA-induced apoptosis in rat PC12 cells assessed as decrease in nuclear fragmentation at 20 uM after 24 hrs by Hoechst 33258 staining-based fluorescent inverted microscopic method; type: functional, cell-based; summary of the method: as §2
PC-12 [20] = assay: Neuroprotective activity against rotenone-induced apoptosis in rat PC12 cells assessed as decrease in nuclear condensation at 20 uM after 24 hrs by Hoechst 33258 staining-based fluorescent inverted microscopic method; type: functional, cell-based; summary of the method: as §2
PC-12 [21] = assay: Neuroprotective activity against rotenone-induced apoptosis in rat PC12 cells assessed as decrease in nuclear fragmentation at 20 uM after 24 hrs by Hoechst 33258 staining-based fluorescent inverted microscopic method; type: functional, cell-based; summary of the method: as §2
PC-12 [22] = assay: Neuroprotective activity against 6-OHDA-induced reactive oxygen species accumulation in rat PC12 cells after 24 hrs by DCFH-DA probe-based flow cytometric method; type: functional, cell-based
Summary of the method: (§3)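 PC12 cells were seeded at 2×10^5 cells/well in six-well plates and cultured with or without various concentrations of test samples for 24 h. After washing, they were loaded with DCFH-DA for 30 min at 37 °C in the dark, washed and harvested. DCF fluorescence read by flow cytometry (ex 488/em 525 nm), reported as mean fluorescence intensity.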

PC-12 [23] = assay: Neuroprotective activity against rotenone-induced reactive oxygen species accumulation in rat PC12 cells after 24 hrs by DCFH-DA probe-based flow cytometric method; type: functional, cell-based; summary of the method: as §3
Mus musculus [24] = assay: Acute toxicity in Kunming mouse assessed as mortality at 2000 mg/kg measured for 14 days; type: organism-based; details: in vivo, 336 h
Summary of the method: (§4)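 Kunming mice (20 ± 2 g), 10 per group, vehicle control group; fasted overnight, single oral dose in 0.5% CMC-Na suspension. Observed continuously for 4 h, intermittently to 24 h, then occasionally to day 14 for behaviour, mortality, food and water intake and body weight; sacrificed under ether on day 14.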

Mus musculus [25] = assay: Acute toxicity in Kunming mouse assessed as abnormal changes in food consumption at 2000 mg/kg measured for 14 days; type: organism-based; details: in vivo, 336 h; summary of the method: as §4
Mus musculus [26] = assay: Acute toxicity in Kunming mouse assessed as reduction in body weight at 2000 mg/kg measured for 14 days; type: organism-based; details: in vivo, 336 h; summary of the method: as §4
in vitro = details: PAMPA

O=C1CCOc2cc(OCc3ccc(F)cc3)ccc21
viability at 72 h, 20 µM [1]: 94.5% | Activity (PC-12 [2]): Dose-dependent effect | Activity (PC-12 [3]): 3.3% | Activity (PC-12 [4]): 1.1% | Activity (PC-12 [5]): 7% | Activity (PC-12 [6]): 0.2% | Activity (PC-12 [7]): 1.9% | viability at 40 µM (PC-12 [8]): 90.8% | Activity (PC-12 [9]): 5% | Activity (PC-12 [10]): 30.8% | viability at 10 µM (PC-12 [11]): 48% | Activity (PC-12 [12]): 9.5% | viability at 20 µM (PC-12 [13]): 57.8% | Activity (PC-12 [14]): 2.9% | Activity (PC-12 [15]): Dose-dependent effect | Activity (PC-12 [16]): Dose-dependent effect | Activity (PC-12 [17]): Dose-dependent effect | Activity (PC-12 [18]): Active | Activity (PC-12 [19]): Active | Activity (PC-12 [20]): Active | Activity (PC-12 [21]): Active | Activity (PC-12 [22]): Dose-dependent effect | Activity (PC-12 [23]): Dose-dependent effect | Activity (Mus musculus [24]): Non-Toxic | Activity (Mus musculus [25]): Non-Toxic | Activity (Mus musculus [26]): Non-Toxic | Papp at 16 h, 100 ug/ml (in vitro): 14.3 ×10⁻⁶ cm/s
